Test results: ChEMBL document CHEMBL3774372, “Design, physico-chemical properties and biological evaluation of some new N-[(phenoxy)alkyl]- and N-{2-[2-(phenoxy)ethoxy]ethyl}aminoalkanols as anticonvulsant agents” (Bioorg Med Chem, 2016)
Activity calls are given as the source filed them.

Columns and labels:
[1] = target: 5-hydroxytryptamine receptor 2B (Homo sapiens, UniProt P41595); assay: Displacement of [125I](+/-)DOI from human recombinant 5-HT2B receptor expressed in CHO cells; assay type: cell-based
Sequence of 5-hydroxytryptamine receptor 2B (P41595 whole entry): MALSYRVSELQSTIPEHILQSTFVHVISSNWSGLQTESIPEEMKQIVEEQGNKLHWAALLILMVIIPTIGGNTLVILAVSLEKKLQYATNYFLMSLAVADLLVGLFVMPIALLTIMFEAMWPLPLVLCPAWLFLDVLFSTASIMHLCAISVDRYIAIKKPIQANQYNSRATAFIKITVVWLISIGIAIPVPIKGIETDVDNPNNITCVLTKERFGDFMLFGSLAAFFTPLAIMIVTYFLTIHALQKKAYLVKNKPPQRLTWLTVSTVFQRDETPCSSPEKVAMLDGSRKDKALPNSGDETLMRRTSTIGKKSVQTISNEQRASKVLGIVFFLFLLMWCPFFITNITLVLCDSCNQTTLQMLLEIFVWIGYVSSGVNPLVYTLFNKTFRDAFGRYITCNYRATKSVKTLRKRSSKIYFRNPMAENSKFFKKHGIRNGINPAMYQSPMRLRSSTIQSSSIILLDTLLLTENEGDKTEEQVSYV

Vibrio harveyi [2] = assay: Antimutagenic activity against Vibrio harveyi BB7XM assessed as inhibition of NQNO-induced mutagenicity after 48 hrs; assay type: functional
Outline: (§1)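 V. harveyi cultures grown exponentially to A600 0.1 at 30 °C, exposed to test compound for 15 min, then to NQNO, and grown on to A600 0.3–0.4. 5 × 10⁶ cells plated on BOSS agar with neomycin (100, final). Neomycin-resistant colonies counted after 48 h at 30 °C. Result given as % inhibition of NQNO mutagenicity; three independent repeats.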

Rattus norvegicus [3] = assay: Neurotoxicity in rat at 30 mg/kg, po after 2 hrs by rotarod test; assay type: toxicity, organism-based; conditions: in vivo
Vibrio harveyi [4] = assay: Mutagenicity in Vibrio harveyi BB7XM assessed as number of colonies after 48 hrs (reference value: 14 no_unit); assay type: ADME, organism-based; conditions: in vivo
Outline: (§2)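 Vibrio harveyi mutagenicity test: test compound was added to exponentially growing cultures (A600 = 0.1, 30 °C) and grown to OD600 0.3–0.4. Then 5 × 10^6 cells were plated on BOSS agar with neomycin (final 100 µg/mL) and incubated 48 h at 30 °C. Neomycin-resistant colonies were counted. Triplicate; controls were water, DMSO and NQNO 40 ng/mL.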

Mus musculus [5] = assay: Neurotoxicity in mouse at 100 mg/kg, ip after 0.5 hrs by rotarod test; assay type: toxicity, organism-based; conditions: in vivo
Outline: (§3)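 Mice were dosed ip with compound suspended in 0.5% methylcellulose. Rotarod: a 1 in. knurled rod turning at 6 rpm. Neurotoxicity was scored as failure to stay on the rod for at least 1 min in each of three trials. Results are given as the number of animals affected out of the number tested.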

Vibrio harveyi [6] = assay: Mutagenicity in Vibrio harveyi BB7M assessed as number of colonies after 48 hrs (reference value: 13 to 14 no_unit); assay type: ADME, organism-based; conditions: in vivo; outline: as §2
Mus musculus [7] = assay: Anticonvulsant activity in mouse assessed as protection against maximal electric shock-induced seizures at 30 mg/kg, ip measured after 0.5 hrs; assay type: functional, organism-based
Outline: (§4)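 Mice dosed ip with suspension in 0.5% methylcellulose; maximal electroshock applied at the listed time after dosing. Protection = abolition of hindlimb tonic extension component of seizure; reported as animals protected/animals tested.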

Mus musculus [8] = assay: Neurotoxicity in mouse at 3 mg/kg, ip after 0.5 hrs by rotarod test; assay type: toxicity, organism-based; conditions: in vivo; outline: as §3
Mus musculus [9] = assay: Anticonvulsant activity in mouse assessed as protection against maximal electric shock-induced seizures at 3 mg/kg, ip measured after 0.5 hrs; assay type: functional, organism-based; outline: as §4
Vibrio harveyi [10] = assay: Antimutagenic activity against Vibrio harveyi BB7M assessed as inhibition of NQNO-induced mutagenicity after 48 hrs; assay type: functional; outline: as §1
Rattus norvegicus [11] = assay: Anticonvulsant activity in rat assessed as protection against maximal electric shock-induced seizures at 30 mg/kg, po measured after 0.5 hrs; assay type: functional, organism-based
Outline: (§5)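 Rats dosed ip or orally as 0.5% methylcellulose suspension; maximal electroshock at listed time. Protection = abolition of hindlimb tonic extension; 4 rats per group, scored protected/tested.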

Rattus norvegicus [12] = assay: Neurotoxicity in rat at 30 mg/kg, po after 4 hrs by rotarod test; assay type: toxicity, organism-based; conditions: in vivo
Mus musculus [13] = assay: Anticonvulsant activity in mouse assessed as protection against maximal electric shock-induced seizures at 10 mg/kg, ip measured after 0.5 hrs; assay type: functional, organism-based; outline: as §4
Vibrio harveyi [14] = assay: Mutagenicity in Vibrio harveyi BB7X assessed as number of colonies after 48 hrs (reference value: 15 to 16 no_unit); assay type: ADME, organism-based; conditions: in vivo; outline: as §2
Mus musculus [15] = assay: Anticonvulsant activity in mouse assessed as protection against subcutaneous pentylenetetrazol-induced seizures at 30 mg/kg, ip measured after 0.5 hrs; assay type: functional, organism-based
Outline: (§6)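 Mice dosed ip as 0.5% methylcellulose suspension; pentylenetetrazole 85 mg/kg in 0.9% NaCl injected subcutaneously into posterior midline, animals watched at least 30 min. Protection = no threshold seizure (single clonic spasm episode lasting ≥5 s); scored protected/tested.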

Rattus norvegicus [16] = assay: Neurotoxicity in rat at 30 mg/kg, po after […] by rotarod test; assay type: toxicity, organism-based; conditions: in vivo
Vibrio harveyi [17] = assay: Antimutagenic activity against Vibrio harveyi BB7 assessed as inhibition of NQNO-induced mutagenicity after 48 hrs; assay type: functional; outline: as §1
Rattus norvegicus [18] = assay: Anticonvulsant activity in rat assessed as protection against maximal electric shock-induced seizures at 30 mg/kg, po measured after 2 hrs; assay type: functional, organism-based; outline: as §5
Mus musculus [19] = assay: Neurotoxicity in mouse at 10 mg/kg, ip after 0.5 hrs by rotarod test; assay type: toxicity, organism-based; conditions: in vivo; outline: as §3
Vibrio harveyi [20] = assay: Antimutagenic activity against Vibrio harveyi BB7X assessed as inhibition of NQNO-induced mutagenicity after 48 hrs; assay type: functional; outline: as §1
Rattus norvegicus [21] = assay: Neurotoxicity in rat at 30 mg/kg, po after 1 hr by rotarod test; assay type: toxicity, organism-based; conditions: in vivo
Mus musculus [22] = assay: Anticonvulsant activity in mouse assessed as protection against maximal electric shock-induced seizures at 30 mg/kg, ip measured after 4 hrs; assay type: functional, organism-based; outline: as §4
Rattus norvegicus [23] = assay: Anticonvulsant activity in rat assessed as protection against maximal electric shock-induced seizures at 30 mg/kg, po measured after 1 hr; assay type: functional, organism-based; outline: as §5
Mus musculus [24] = assay: Neurotoxicity in mouse at 300 mg/kg, ip after 0.5 hrs by rotarod test; assay type: toxicity, organism-based; conditions: in vivo; outline: as §3
Rattus norvegicus [25] = assay: Anticonvulsant activity in rat assessed as protection against maximal electric shock-induced seizures at 30 mg/kg, po measured after 4 hrs; assay type: functional, organism-based; outline: as §5
Mus musculus [26] = assay: Anticonvulsant activity in mouse assessed as protection against subcutaneous pentylenetetrazol-induced seizures at 30 mg/kg, ip measured after 4 hrs; assay type: functional, organism-based; outline: as §6
Mus musculus [27] = assay: Neurotoxicity in mouse at 30 mg/kg, ip after 4 hrs by rotarod test; assay type: toxicity, organism-based; conditions: in vivo; outline: as §3
Mus musculus [28] = assay: Neurotoxicity in mouse at 30 mg/kg, ip after 0.5 hrs by rotarod test; assay type: toxicity, organism-based; conditions: in vivo; outline: as §3
Rattus norvegicus [29] = assay: Anticonvulsant activity in rat assessed as protection against maximal electric shock-induced seizures at 30 mg/kg, po measured after […]; assay type: functional, organism-based
Vibrio harveyi [30] = assay: Mutagenicity in Vibrio harveyi BB7 assessed as number of colonies after 48 hrs (reference value: 13 to 14 no_unit); assay type: ADME, organism-based; conditions: in vivo; outline: as §2
Rattus norvegicus [31] = assay: Neurotoxicity in rat at 30 mg/kg, po after 0.5 hrs by rotarod test; assay type: toxicity, organism-based; conditions: in vivo
[32] = target: 5-hydroxytryptamine receptor 2C (Homo sapiens, UniProt P28335); assay: Displacement of [3H][…] from human recombinant 5-HT2C receptor expressed in HEK293 cells; assay type: cell-based
Sequence of 5-hydroxytryptamine receptor 2C (P28335 whole entry): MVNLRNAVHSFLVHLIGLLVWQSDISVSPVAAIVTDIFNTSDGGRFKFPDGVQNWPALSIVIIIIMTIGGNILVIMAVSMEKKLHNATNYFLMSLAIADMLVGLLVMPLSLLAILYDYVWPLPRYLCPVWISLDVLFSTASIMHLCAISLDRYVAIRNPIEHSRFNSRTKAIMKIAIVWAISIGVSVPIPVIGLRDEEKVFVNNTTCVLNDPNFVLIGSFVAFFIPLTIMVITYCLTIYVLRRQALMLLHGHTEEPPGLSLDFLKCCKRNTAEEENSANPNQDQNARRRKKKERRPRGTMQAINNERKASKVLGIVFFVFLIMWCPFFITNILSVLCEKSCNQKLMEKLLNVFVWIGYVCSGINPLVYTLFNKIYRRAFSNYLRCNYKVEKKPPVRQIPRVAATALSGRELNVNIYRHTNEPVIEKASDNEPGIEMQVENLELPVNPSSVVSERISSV

Mus musculus [33] = assay: Neurotoxicity in mouse at 100 mg/kg, ip after 2 hrs by rotarod test; assay type: toxicity, organism-based; conditions: in vivo; outline: as §3
Mus musculus [34] = assay: Anticonvulsant activity in mouse assessed as protection against 6 Hz psychomotor seizure at 100 mg/kg, ip after 1 hr; assay type: functional, organism-based
Outline: (§7)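 Suspension in 0.5% methylcellulose given ip to mice; corneal stimulation with 0.2 ms monopolar rectangular pulses at 6 Hz for 3 s from a constant current device, mice restrained then released to observation cage. Protected if normal exploratory behaviour resumed within 10 s of stimulation. Scored as protected/tested, 4 mice per group.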

Mus musculus [35] = assay: Anticonvulsant activity in mouse assessed as protection against 6 Hz psychomotor seizure at 100 mg/kg, ip after 2 hrs; assay type: functional, organism-based; outline: as §7
Mus musculus [36] = assay: Neurotoxicity in mouse at 100 mg/kg, ip after 4 hrs by rotarod test; assay type: toxicity, organism-based; conditions: in vivo; outline: as §3
Mus musculus [37] = assay: Anticonvulsant activity in mouse assessed as protection against 6 Hz psychomotor seizure at 100 mg/kg, ip after 0.5 hrs; assay type: functional, organism-based; outline: as §7
Mus musculus [38] = assay: Anticonvulsant activity in mouse assessed as protection against 6 Hz psychomotor seizure at 100 mg/kg, ip after 4 hrs; assay type: functional, organism-based; outline: as §7
Mus musculus [39] = assay: Anticonvulsant activity in mouse assessed as protection against 6 Hz psychomotor seizure at 100 mg/kg, ip after […]; assay type: functional, organism-based
Mus musculus [40] = assay: Anticonvulsant activity in mouse assessed as protection against subcutaneous pentylenetetrazol-induced seizures at 100 mg/kg, ip measured after 4 hrs; assay type: functional, organism-based; outline: as §6
Mus musculus [41] = assay: Neurotoxicity in mouse at 100 mg/kg, ip after […] by rotarod test; assay type: toxicity, organism-based; conditions: in vivo
Mus musculus [42] = assay: Neurotoxicity in mouse at 300 mg/kg, ip after 4 hrs by rotarod test; assay type: toxicity, organism-based; conditions: in vivo; outline: as §3
Mus musculus [43] = assay: Anticonvulsant activity in mouse assessed as protection against maximal electric shock-induced seizures at 100 mg/kg, ip measured after 4 hrs; assay type: functional, organism-based; outline: as §4

## COc1cc(CC(C)N)c(OC)cc1I (racemic)
[1]
  IC50: 2.5 nM

## CC[C@@H](CO)NCCOCCOc1c(C)cccc1C
Vibrio harveyi [2]
  inhibition (INH): 15%
Rattus norvegicus [3]
  Activity: Non-toxic
Vibrio harveyi [4]
  Activity: 22
Mus musculus [5]
  Activity: Toxic
Vibrio harveyi [6]
  Activity: 26
Mus musculus [7]
  Activity: Active
Mus musculus [8]
  Activity: Non-toxic
Mus musculus [9]
  Activity: inactive
Vibrio harveyi [10]
  inhibition (INH): 52%
Rattus norvegicus [11]
  Activity: inactive
Rattus norvegicus [12]
  Activity: Non-toxic
Mus musculus [13]
  Activity: inactive
Vibrio harveyi [14]
  Activity: 27
Mus musculus [15]
  Activity: inactive
Rattus norvegicus [16]
  Activity: Non-toxic
Vibrio harveyi [17]
  inhibition (INH): 88%
Rattus norvegicus [18]
  Activity: inactive
Mus musculus [19]
  Activity: Non-toxic
Vibrio harveyi [20]
  inhibition (INH): 22%
Rattus norvegicus [21]
  Activity: Non-toxic
Mus musculus [22]
  Activity: inactive
Rattus norvegicus [23]
  Activity: inactive
Mus musculus [24]
  Activity: Toxic
Rattus norvegicus [25]
  Activity: inactive
Mus musculus [26]
  Activity: inactive
Mus musculus [27]
  Activity: Non-toxic
Mus musculus [28]
  Activity: Non-toxic
Rattus norvegicus [29]
  Activity: inactive
Vibrio harveyi [30]
  Activity: 28
Rattus norvegicus [31]
  Activity: Non-toxic

## COc1cc(OC)c(C(=O)CCCCN2CCC3(CC2)NC(=O)NC3=O)cc1NS(=O)(=O)c1ccc(C(F)(F)F)cc1 [RS-102,221]
[32]
  IC50: 1.5 nM

## Cc1ccc(OCCNC(C)CO)c(C)c1 (stereo not given)
Mus musculus [33]
  Activity: Non-toxic
Mus musculus [34]
  Activity: inactive
Mus musculus [35]
  Activity: inactive
Mus musculus [36]
  Activity: Non-toxic
Mus musculus [37]
  Activity: inactive
Mus musculus [38]
  Activity: inactive

## Cc1cccc(OCCOCCNC(C)CO)c1C (stereo not given)
Mus musculus [5]
  Activity: Toxic
Mus musculus [39]
  Activity: Active
Mus musculus [7]
  Activity: inactive
Mus musculus [40]
  Activity: inactive
Mus musculus [41]
  Activity: Toxic
Mus musculus [34]
  Activity: Active
Mus musculus [42]
  Activity: Non-toxic
Mus musculus [35]
  Activity: inactive
Mus musculus [36]
  Activity: Non-toxic
Mus musculus [15]
  Activity: inactive
Mus musculus [43]
  Activity: inactive
Mus musculus [22]
  Activity: inactive
Mus musculus [24]
  Activity: Toxic
Mus musculus [26]
  Activity: inactive
Mus musculus [27]
  Activity: Non-toxic
Mus musculus [28]
  Activity: Non-toxic
Mus musculus [38]
  Activity: inactive
